Measured values of several laboratories.
Protocols differ between the studies behind these lines. ≈ marks a conversion by molar mass, not a printed value.

Compound | organism | assay | system | conditions | quantity | value
O=C(N[C@H](CO)[C@H](O)c1ccc([N+](=O)[O-])cc1)C(Cl)Cl | Salmonella enterica | microbial growth | – | 20 h, pH 5.5 | MIC | 2 µg/mL (≈ 6.19 µM)
O=c1cc(-c2ccc(O)c(O)c2)oc2cc(O)cc(O)c12 | Helicobacter pylori | microbial growth, broth dilution | – | 31.25 µg/mL | inhibition | 100%
CO[C@H]1O[C@H](COC(c2ccccc2)(c2ccccc2)c2ccccc2)[C@@H](OC(=O)c2ccc(C(C)(C)C)cc2)[C@H](OC(=O)c2ccc(C(C)(C)C)cc2)[C@H]1OC(=O)c1ccc(C(C)(C)C)cc1 | Bacillus cereus | microbial killing, broth dilution | – | – | MBC | 8 µg/mL (≈ 8.72 µM)
CCN1CCN(c2cc3c(cc2F)c(=O)c(C(=O)O)cn3C2CC2)CC1 | Salmonella enterica | microbial growth | ENTERITIDIS | 20 h, pH 5.5 | MIC | 0.25 µg/mL (≈ 0.696 µM)
O=C(O)CN1C(=O)/C(=C/c2ccc(-c3ccc(N(c4ccccc4)c4ccccc4)cc3)cc2)NC1=S | Bacillus cereus | microbial killing, broth dilution | ATCC10876 | – | MBC | 250 µg/mL (≈ 494 µM)
CO/N=C(\C(=O)N[C@@H]1C(=O)N2C(C(=O)O)=C(CSc3nc(=O)c(=O)[nH]n3C)CS[C@H]12)c1csc(N)n1 | Salmonella enterica | microbial growth | ENTERITIDIS | 20 h, pH 7 | MIC | 0.0625 µg/mL (≈ 0.113 µM)
O=C(O)CN1C(=O)/C(=C/c2ccc(-c3ccc(N(c4ccccc4)c4ccccc4)cc3)c3ccccc23)NC1=S | Bacillus cereus | microbial killing, broth dilution | ATCC10876 | – | MBC | > 1000 µg/mL
O=C(N[C@H](CO)[C@H](O)c1ccc([N+](=O)[O-])cc1)C(Cl)Cl | Salmonella enterica | microbial growth | ATCC13311 TYPHIMURIUM | – | MIC90 | 0.98 µg/mL (≈ 3.03 µM)
O=C(O)CN1C(=O)/C(=C/c2c3ccccc3c(-c3ccc(N(c4ccccc4)c4ccccc4)cc3)c3ccccc23)NC1=S | Bacillus cereus | microbial killing, broth dilution | ATCC10876 | – | MBC | > 1000 µg/mL
COc1c(N2C[C@@H]3CCCN[C@@H]3C2)c(F)cc2c(=O)c(C(=O)O)cn(C3CC3)c12 | Salmonella enterica | microbial growth | ATCC13311 TYPHIMURIUM | – | MIC90 | 0.49 µg/mL (≈ 1.22 µM)
O=C1NC(=S)N/C1=C\c1ccc(-c2ccc(N(c3ccccc3)c3ccccc3)cc2)cc1 | Bacillus cereus | microbial killing, broth dilution | ATCC10876 | – | MBC | > 1000 µg/mL
O=C(O)c1cn(C2CC2)c2cc(N3CCNCC3)c(F)cc2c1=O | Salmonella enterica | microbial growth | ENTERITIDIS | 20 h, pH 7.2 | MIC | 0.0156 µg/mL (≈ 0.0471 µM)
O=C1NC(=S)N/C1=C\c1c2ccccc2c(-c2ccc(N(c3ccccc3)c3ccccc3)cc2)c2ccccc12 | Bacillus cereus | microbial killing, broth dilution | ATCC10876 | – | MBC | > 1000 µg/mL
CN(C)[C@@H]1C(O)=C(C(N)=O)C(=O)[C@@]2(O)C(O)=C3C(=O)c4c(O)cccc4[C@@](C)(O)[C@H]3C[C@@H]12 | Salmonella enterica | microbial growth | F98, TYPHIMURIUM | 20 h, pH 7 | MIC | 1 µg/mL (≈ 2.25 µM)
COc1cc([C@H]2OC[C@H]3[C@@H]2CO[C@@H]3c2cc(OC)c(O)c(OC)c2)cc(OC)c1O | Helicobacter pylori | microbial growth, broth dilution | – | 31.25 µg/mL | inhibition | 100%
Cc1cc(NS(=O)(=O)c2ccc(N)cc2)no1 | Salmonella enterica | microbial growth | ENTERITIDIS | 20 h, pH 7 | MIC | 64 µg/mL (≈ 253 µM)
COC(=O)c1ccc(O)cc1 | Helicobacter pylori | microbial growth, broth dilution | – | 15.63 µg/mL | inhibition | 100%
CC1(C)S[C@@H]2[C@H](NC(=O)[C@H](N)c3ccccc3)C(=O)N2[C@H]1C(=O)O | Salmonella enterica | microbial growth, agar dilution | ENTERITIDIS | 26.93 µM | inhibition | 100%
C=C[C@@]1(C)C=C2CC[C@@H]3[C@](C)(CCC[C@@]3(C)C(=O)O)[C@H]2CC1 | Helicobacter pylori | microbial growth, broth dilution | – | 15.63 µg/mL | inhibition | 86.3%
O=C1NC(=S)N/C1=C\c1ccc(-c2ccc(N(c3ccccc3)c3ccccc3)cc2)c2ccccc12 | Bacillus cereus | microbial killing, broth dilution | ATCC10876 | – | MBC | > 1000 µg/mL
[H]/N=C(/N)N[C@H]1[C@H](O)[C@@H](O)[C@H](O[C@@H]2O[C@@H](C)[C@](O)(C=O)[C@H]2O[C@@H]2O[C@@H](CO)[C@H](O)[C@@H](O)[C@@H]2NC)[C@@H](N/C(N)=N\[H])[C@@H]1O | Salmonella enterica | microbial growth | – | 20 h, pH 7.2 | MIC | 8 µg/mL (≈ 13.8 µM)
O=c1cc(-c2ccc(O)cc2)oc2cc(O)cc(O)c12 | Helicobacter pylori | microbial growth, broth dilution | – | 0.98 µg/mL | inhibition | 82.6%
O=C(O)CN1C(=O)/C(=C/c2ccc(-c3ccc(N(c4ccccc4)c4ccccc4)cc3)c3ccccc23)SC1=S | Bacillus cereus | microbial killing, broth dilution | ATCC10876 | – | MBC | > 1000 µg/mL
CO/N=C(\C(=O)N[C@@H]1C(=O)N2C(C(=O)O)=C(CSC(=O)c3ccco3)CS[C@H]12)c1csc(N)n1 | Salmonella enterica | microbial growth | TYPHIMURIUM | 20 h, pH 7.2 | MIC | 1 µg/mL (≈ 1.91 µM)
COc1ccc(-c2cc(=O)c3c(O)cc(O[C@@H]4O[C@H](CO)[C@@H](O)[C@H](O)[C@H]4O)cc3o2)cc1O | Helicobacter pylori | microbial growth, broth dilution | – | 62.5 µg/mL | inhibition | 100%
